Measured values: ChEMBL document CHEMBL1139517, “Mono- and bis-thiazolium salts have potent antimalarial activity” (J Med Chem, 2005)

Columns and labels:
[1] = Lethal dose against Plasmodium vinckei in mice (Mus musculus) after intraperitoneal administration; type: toxicity; details: in vivo, ip
Plasmodium falciparum = test: In vitro inhibition of Plasmodium falciparum; type: functional, organism-based
Method in brief: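 [³H]-hypoxanthine incorporation assay on the Nigerian strain of P. falciparum, run as described in earlier work. IC₅₀ is the concentration giving 50% inhibition of incorporation.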

[2] = Ratio of LD50 to ED50 expressed as TI; type: ADME; details: mouse
Method in brief: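 Therapeutic index calculated as LD50/ED50. ED50 came from a modified 4-day suppressive test against P. vinckei petteri (279BY) in female Swiss mice, dosed ip once daily for 4 days. It is the dose giving 50% inhibition of parasite growth versus vehicle-treated controls, read the day after the last dose. LD50 came from tolerance after ip administration in mice.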

Mus musculus = test: In vivo effective dose against Plasmodium vinckei in mice (Mus musculus) after intraperitoneal administration of the compound; type: functional; details: ip
Method in brief: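 Modified Peters 4-day suppressive test in female Swiss mice infected with P. vinckei petteri (279BY). Dosing was ip, once daily for 4 days. Controls received an equal volume of vehicle. Parasite growth was assessed on the day after the last treatment. ED₅₀ is the dose giving 50% growth inhibition relative to control.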

SMILES	IC50 (Plasmodium falciparum) [nM]	LD50 [1] [mg/kg]	TI [2] [%]	ED50 (Mus musculus) [mg/kg]
COCCc1sc[n+](CCCCCCCCCCCC[n+]2csc(CCOC)c2C)c1C.[I-].[I-]	0.65	1.2	5	0.14
Cc1c(CCO)sc[n+]1CCCCCCCC[n+]1csc(CCO)c1C	362	–	–	–
CCOC(=O)Cc1c(CCCCCCCCCCCCc2sc[n+](Cc3ccccc3)c2CC(=O)OCC)sc[n+]1Cc1ccccc1	250	–	–	–
c1ccc2c(c1)sc[n+]2CCCCCCCCCCCC[n+]1csc2ccccc21	2300	–	–	–
COCCc1sc[n+](CCCCCCCC[n+]2csc(CCOC)c2C)c1C	87.5	–	–	–
Cc1c(CCOCCCCCCOCCc2sc[n+](C)c2C)sc[n+]1C	275	–	–	–
CCCCCCCCCCCC[n+]1csc(CCOC)c1C	75	–	–	–
Cc1c(CCO)sc[n+]1CCCCCCCCCCCC[n+]1csc(CCO)c1C.[I-].[I-]	2.25	1.2	5	0.2
c1ccc(-c2csc[n+]2CCCCCCCCCCCC[n+]2cscc2-c2ccccc2)cc1	1800	–	–	–
CCN(CC)CCCC(C)Nc1ccnc2cc(Cl)ccc12 (stereo not drawn) [CHLOROQUINE]	–	–	–	1.1

The next lines start with results.

IC50 (Plasmodium falciparum) [nM]	SMILES	LD50 [1] [mg/kg]	TI [2] [%]	ED50 (Mus musculus) [mg/kg]
4.8	Cc1c(CCOC(C)C)sc[n+]1CCCCCCCCCCCC[n+]1csc(CCOC(C)C)c1C	–	–	–
5	COCCc1sc[n+](CCCCc2ccc(CCCC[n+]3csc(CCOC)c3C)cc2)c1C	–	–	–
5	COC(=O)CCC(=O)OCCc1sc[n+](CCCCCCCCCCCC[n+]2csc(CCOC(=O)CCC(=O)OC)c2C)c1C.[I-].[I-]	–	–	3.1
1.6	CCc1sc[n+](CCCCCCCCCCCC[n+]2csc(CC)c2C)c1C.[I-].[I-]	–	–	0.4
8.9	COCCc1sc[n+](CCCCCCCCCC[n+]2csc(CCOC)c2C)c1C	–	–	–
3	Cc1csc[n+]1CCCCCCCCCCCC[n+]1cscc1C.[I-].[I-]	–	–	2.6
1.5	Cc1sc[n+](CCCCCCCCCCCC[n+]2csc(C)c2C)c1C.[I-].[I-]	–	–	1
3.1	CC(=O)OCCc1sc[n+](CCCCCCCCCCCC[n+]2csc(CCOC(C)=O)c2C)c1C.[I-].[I-]	–	–	0.7
1.1	COCCc1sc[n+](CCCCCCCCCCCCCCCC[n+]2csc(CCOC)c2C)c1C	–	–	–
22	CCOC(=O)Cc1c(CCCCCCCCCCCCc2sc[n+](C)c2CC(=O)OCC)sc[n+]1C	–	–	–
34	Cc1c(CCO)sc[n+]1CCCCCCCCCC[n+]1csc(CCO)c1C	–	–	–
0.65	C[N+]1(CCCCCCCCCCCCCCCC[N+]2(C)CCCC2)CCCC1.[Br-].[Br-]	–	–	0.22
1.6	CCOCCc1sc[n+](CCCCCCCCCCCC[n+]2csc(CCOCC)c2C)c1C	–	–	–
10	Cc1c(CCCl)sc[n+]1CCCCCCCCCCCC[n+]1csc(CCCl)c1C	–	–	–
36	Cc1c(CCOCCCCCCOCCc2sc[n+](Cc3ccccc3)c2C)sc[n+]1Cc1ccccc1	–	–	–
70	CCCCCCCCCCCC[n+]1csc(CCO)c1C	–	–	–
